In ChEMBL document CHEMBL4823327, “New Selective Inhibitors of ERG Positive Prostate Cancer: ERGi-USU-6 Salt Derivatives” (ACS Med Chem Lett, 2021):
Activity calls are given as the source filed them. No cut-off for these calls is given here.

Tests used:
VCaP = assay: Cytotoxicity against human VCaP cells assessed as inhibition of cell growth after 120 hrs by Cell Glow […] assay; type: functional, cell-based
[1] = Toxicity in ip dose athymic nude mouse assessed as maximum tolerated dose administered twice a week for 4 weeks; type: organism-based; conditions: in vivo
How it was run: (§1)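 Athymic nude mice were split into five dose groups of 5 animals each: vehicle (90% PEG + 10% DMSO), 50, 100, 150 or 200 mg/kg in the same vehicle, given by injection. Survival and body weight were monitored through the study, with gross examination of major organs and the injection site. MTD was taken as the highest dose at which all animals survived.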

HUVEC = assay: Cytotoxicity against HUVEC assessed as inhibition of cell growth at 0.05 to 0.25 uM; type: cell-based; conditions: human, dose 0.05-0.25 µM
How it was run: (§2)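 HUVEC (ERG-positive normal primary endothelial cells) were treated at the same doses as VCaP cells, over a 0–0.25 μmol/L range. Read-outs were cell growth and endogenous ERG and RIOK2 protein levels.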

[2] = Toxicity in athymic nude mouse assessed as health deterioration at 100 mg/kg, ip administered twice a week for 4 weeks; type: organism-based; conditions: in vivo, 672 h; how it was run: as §1
[3] = Toxicity in athymic nude mouse assessed as tissue and vasculature damage at 200 mg/kg, ip administered twice a week for 4 weeks; type: organism-based; conditions: in vivo, 672 h; how it was run: as §1
[4] = Toxicity in athymic nude mouse assessed as localized inflammation at 200 mg/kg, ip administered twice a week for 4 weeks; type: organism-based; conditions: in vivo, 672 h; how it was run: as §1
[5] = Toxicity in athymic nude mouse assessed as body weight loss at 200 mg/kg, ip administered twice a week for 4 weeks; type: organism-based; conditions: in vivo, 672 h; how it was run: as §1
[6] = target: Serine/threonine-protein kinase RIO2 (Homo sapiens) (UniProt Q9BVS4); assay: Inhibition of RIOK2 in HUVEC at 0.05 to 0.25 uM; conditions: dose 0.05-0.25 µM; how it was run: as §2
Serine/threonine-protein kinase RIO2 (Homo sapiens), sequence (Q9BVS4 whole entry, looked up): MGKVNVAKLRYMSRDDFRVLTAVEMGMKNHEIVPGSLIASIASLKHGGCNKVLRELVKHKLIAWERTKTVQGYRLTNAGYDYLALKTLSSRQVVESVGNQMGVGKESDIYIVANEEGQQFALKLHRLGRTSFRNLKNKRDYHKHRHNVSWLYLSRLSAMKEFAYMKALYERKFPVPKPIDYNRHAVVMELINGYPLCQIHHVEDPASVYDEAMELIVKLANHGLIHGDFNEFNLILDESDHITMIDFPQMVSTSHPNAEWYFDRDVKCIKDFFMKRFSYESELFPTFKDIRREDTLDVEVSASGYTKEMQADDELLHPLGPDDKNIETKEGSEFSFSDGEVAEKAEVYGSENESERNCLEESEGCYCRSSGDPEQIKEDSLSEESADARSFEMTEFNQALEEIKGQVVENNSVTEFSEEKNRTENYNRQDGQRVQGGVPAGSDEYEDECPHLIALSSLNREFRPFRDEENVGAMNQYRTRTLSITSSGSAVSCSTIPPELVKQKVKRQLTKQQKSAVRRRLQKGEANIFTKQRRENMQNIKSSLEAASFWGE

SMILES	IC50 (VCaP; Homo sapiens, VCaP, 120 h) [µM]	MTD at 672 h [1] [mg/kg]	IC50 (VCaP; vcap) [µM]	other results
Oc1ccc2ccccc2c1/N=N/c1nccs1	0.17	150		
CN(C)c1ccc(/N=N/c2ccccn2)c(O)c1 [listing 1 of 3 here]			> 0.5	
CN(C)c1ccc(/N=N/c2ccccn2)c(O)c1.CS(=O)(=O)O			0.089	Activity (HUVEC): Non-Toxic
CN(C)c1ccc(/N=N/c2ccccn2)c(O)c1 [listing 2 of 3 here]		100		Activity [2]: Non-Toxic; Activity [3]: Toxic; Activity [4]: Toxic; Activity [5]: Toxic
CC(=O)C(=O)O.CN(C)c1ccc(/N=N/c2ccccn2)c(O)c1	> 0.5			
CN(C)c1ccc(/N=N/c2ccccn2)c(O)c1 [listing 3 of 3 here]				inhibition [6]: inactive
